Measurements as given in ChEMBL document CHEMBL4732173, “Easily accessed nitroquinolones exhibiting potent and selective anti-tubercular activity” (Eur J Med Chem, 2021).

Columns and labels:
[1] = Solubility of the compound in screening media; format: physicochemical
[2] = Solubility of the compound in DMSO; format: physicochemical
Mycobacterium ulcerans = experiment: Antibacterial activity against Mycobacterium ulcerans assessed as bacterial metabolic acativity at 10 ug/ml incubated for 8 days followed by addition of Alamar blue for 3 days by Alamar blue dye based fluorescence analysis; format: functional; conditions: dose 10 µg/ml; time 8 day
Method in brief: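 Tested in triplicate. Remaining metabolic activity (%PC) was calculated as blank-corrected fluorescence of each treated well divided by that of the untreated control.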

Structure (SMILES) | solubility [1] | solubility [2] | Activity (Mycobacterium ulcerans)
N#Cc1cccc(Cn2cc(C(=O)NCCOCCO)c(=O)c3cc([N+](=O)[O-])ccc32)c1 | Soluble | Insoluble | 
N#Cc1cccc(Cn2cc(C(=O)NCCNCCO)c(=O)c3cc([N+](=O)[O-])ccc32)c1 | Soluble | Insoluble | >90%
O=C(NO)c1cn(Cc2cccc(Cl)c2)c2ccc([N+](=O)[O-])cc2c1=O | Soluble | Insoluble | 
O=C(NCCNCCO)c1cn(Cc2ccc(F)cc2)c2ccc([N+](=O)[O-])cc2c1=O | Soluble | Insoluble | >90%
O=C(NCCN1CCOCC1)c1cn(Cc2cccc(Cl)c2)c2ccc([N+](=O)[O-])cc2c1=O | Soluble | Insoluble | 
O=C(NCCOCCO)c1cn(Cc2ccc(F)cc2)c2ccc([N+](=O)[O-])cc2c1=O | Soluble | Insoluble | >90%
CCOC(=O)c1c[nH]c2c(C(F)(F)F)cc([N+](=O)[O-])cc2c1=O | Soluble | Insoluble | >90%
COCCNC(=O)c1cn(Cc2cccc(Cl)c2)c2ccc([N+](=O)[O-])cc2c1=O | Soluble | Insoluble | >90%
O=C(NCCNCCO)c1cn(Cc2cccc(F)c2)c2ccc([N+](=O)[O-])cc2c1=O | Soluble | Insoluble | >90%
O=C(NCCN1CCOCC1)c1cn(Cc2cccc(Br)c2)c2ccc([N+](=O)[O-])cc2c1=O | Soluble | Insoluble | 
N#Cc1cccc(Cn2cc(C(=O)NO)c(=O)c3cc([N+](=O)[O-])ccc32)c1 | Soluble | Insoluble | 
COCCNC(=O)c1cn(Cc2cccc(C#N)c2)c2ccc([N+](=O)[O-])cc2c1=O | Soluble | Insoluble | 
O=C(NO)c1cn(Cc2cccc(F)c2)c2ccc([N+](=O)[O-])cc2c1=O | Soluble | Insoluble | 
O=C(NCCN1CCOCC1)c1cn(Cc2cccc(F)c2)c2ccc([N+](=O)[O-])cc2c1=O | Soluble | Insoluble | 
N#Cc1cccc(Cn2cc(C(=O)O)c(=O)c3cc([N+](=O)[O-])ccc32)c1 | Soluble | Insoluble | 
COCCNC(=O)c1cn(Cc2cccc(F)c2)c2ccc([N+](=O)[O-])cc2c1=O | Soluble | Insoluble | 
COCCNC(=O)c1cn(Cc2ccc(F)cc2)c2ccc([N+](=O)[O-])cc2c1=O | Soluble | Insoluble | >90%
O=C(NO)c1cn(Cc2cccc(Br)c2)c2ccc([N+](=O)[O-])cc2c1=O | Soluble | Insoluble | 
O=C(NCCOCCO)c1cn(Cc2cccc(Cl)c2)c2ccc([N+](=O)[O-])cc2c1=O | Soluble | Insoluble | 
O=C(NCCOCCO)c1cn(Cc2cccc(F)c2)c2ccc([N+](=O)[O-])cc2c1=O | Soluble | Insoluble | 
COCCNC(=O)c1cn(Cc2ccc(C#N)cc2)c2ccc([N+](=O)[O-])cc2c1=O | Soluble | Insoluble | 
N#Cc1ccc(Cn2cc(C(=O)NCCOCCO)c(=O)c3cc([N+](=O)[O-])ccc32)cc1 | Soluble | Insoluble | 
N#Cc1ccc(Cn2cc(C(=O)NCCNCCO)c(=O)c3cc([N+](=O)[O-])ccc32)cc1 | Soluble | Insoluble | 
